Measurements as given in ChEMBL document CHEMBL3046179, “Study on the anthraquinones separated from the cultivation of Trichoderma harzianum strain Th-R16 and their biological activity” (J Agric Food Chem, 2009).
Structures can show the parent of a compound that is named as a salt.

Tests used:
Staphylococcus aureus [1] = test: Antibacterial activity against Staphylococcus aureus after 24 hr by agar disk diffusion method; format: functional, organism-based
Summary of the method: (§1)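 Agar disk diffusion. Plates were spread with 1 mL culture containing 1 × 10^7 CFU: S. aureus and E. coli on tryptic soy agar, B. cereus and P. aeruginosa on nutrient agar. Each 8 mm filter-paper disc was blotted with 50 μL of a 500 μg/mL sample. Kanamycin sulfate 50 μg/mL discs were the positive control. Plates ran 24 h at 37 °C, and inhibition-zone diameter was measured in triplicate.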

Botrytis cinerea [2] = test: Antifungal activity against Botryotinia fuckeliana assessed as growth inhibition at 500 ug/mL after 4 days; format: functional; conditions: 96 h, read-out: GI
Summary of the method: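 Mycelial plug of B. cinerea was placed at the centre of PDA dishes containing test sample at 25 to 500 μg/mL. Colony diameter (mm) was read after 4 days, in triplicate.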

Pseudomonas aeruginosa [3] = test: Antibacterial activity against Pseudomonas aeruginosa using 50 uL of compound solution from 500 ug/mL stock solution after 24 hr by agar disk diffusion method; format: functional; summary of the method: as §1
Rhizoctonia solani [4] = test: Antifungal activity against Rhizoctonia solani assessed as growth inhibition at 500 ug/mL after 2 days; format: functional; conditions: 48 h, read-out: GI
Summary of the method: (§2)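 Rhizoctonia solani plugs were set centrally on PDA dishes holding test sample at 25 to 500 μg/mL. Mycelial diameter (mm) was measured after 2 days, in triplicate.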

Bacillus cereus [5] = test: Antibacterial activity against Bacillus cereus using 50 uL of compound solution from 500 ug/mL stock solution after 24 hr by agar disk diffusion method; format: functional; summary of the method: as §1
Staphylococcus aureus [6] = test: Antibacterial activity against Staphylococcus aureus using 50 uL of compound solution from 500 ug/mL stock solution after 24 hr by agar disk diffusion method; format: functional; summary of the method: as §1
Rhizoctonia solani [7] = test: Antifungal activity against Rhizoctonia solani assessed as inhibition of mycelium growth after 2 days; format: functional, organism-based; summary of the method: as §2
Escherichia coli [8] = test: Antibacterial activity against Escherichia coli using 50 uL of compound solution from 500 ug/mL stock solution after 24 hr by agar disk diffusion method; format: functional; summary of the method: as §1
Botrytis cinerea [9] = test: Antifungal activity against Botryotinia fuckeliana as inhibition of mycelium growth after 4 days; format: functional, organism-based
Summary of the method: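 Mycelial plugs of the pathogen placed at the centre of PDA Petri dishes holding 10 mL of test sample at 25 to 500 μg/mL. Mycelial diameter (mm) measured after 4 days for B. cinerea. Run in triplicate.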

Bacillus cereus [10] = test: Antibacterial activity against Bacillus cereus at 50 ug/mL after 24 hr by agar disk diffusion method; format: functional; conditions: read-out: DIZ
Escherichia coli [11] = test: Antibacterial activity against Escherichia coli at 50 ug/mL after 24 hr by agar disk diffusion method; format: functional; conditions: read-out: DIZ
Pseudomonas aeruginosa [12] = test: Antibacterial activity against Pseudomonas aeruginosa at 50 ug/mL after 24 hr by agar disk diffusion method; format: functional; conditions: read-out: DIZ
Staphylococcus aureus [13] = test: Antibacterial activity against Staphylococcus aureus at 50 ug/mL after 24 hr by agar disk diffusion method; format: functional; conditions: read-out: DIZ

SMILES | IC50 (Staphylococcus aureus [1]) | inhibition of growth at 500 µg/mL (Botrytis cinerea [2]) | diameter of the inhibition zone (DIZ) (Pseudomonas aeruginosa [3]) | inhibition of growth at 500 µg/mL (Rhizoctonia solani [4]) | diameter of the inhibition zone (DIZ) (Bacillus cereus [5]) | diameter of the inhibition zone (DIZ) (Staphylococcus aureus [6]) | growth inhibition (GI) (Rhizoctonia solani [7]) | diameter of the inhibition zone (DIZ) (Escherichia coli [8]) | growth inhibition (GI) (Botrytis cinerea [9]) | zone of inhibition at 50 µg/mL (Bacillus cereus [10]) | zone of inhibition at 50 µg/mL (Escherichia coli [11]) | zone of inhibition at 50 µg/mL (Pseudomonas aeruginosa [12]) | zone of inhibition at 50 µg/mL (Staphylococcus aureus [13])
O=C1c2cc(CO)cc(O)c2C(=O)c2cccc(O)c21 | 117 µM | 53.7% | <10 mm | 25.4% | 10.66 mm | 17.67 mm | Dose-dependent effect | <10 mm | – | – | – | – | –
O=C1c2ccc(O)cc2C(=O)c2c(O)cc(CO)cc21 | 221 µM | 92.8% | <10 mm | 67.3% | <10 mm | 14.33 mm | – | <10 mm | Dose-dependent effect | – | – | – | –
Cc1cc(O)c2c(c1)C(=O)c1cccc(O)c1C2=O [CHRYSOPHANOL] | – | 22.5% | <10 mm | 21.2% | <10 mm | <10 mm | – | <10 mm | – | – | – | – | –
Cc1cc(O)c2c(c1)C(=O)c1cc(O)cc(O)c1C2=O [EMODIN] | 46.3 µM | 51.7% | <10 mm | 39% | 10 mm | 11 mm | – | <10 mm | Dose-dependent effect | – | – | – | –
NC[C@H]1O[C@H](O[C@H]2[C@H](O)[C@@H](O[C@H]3O[C@H](CO)[C@@H](O)[C@H](N)[C@H]3O)[C@H](N)C[C@@H]2N)[C@H](O)[C@@H](O)[C@@H]1O [KANAMYCIN SULFATE] | – | – | – | – | – | – | – | – | – | 15 mm | 12 mm | 13 mm | 13 mm
O=C1c2ccccc2C(=O)c2c(O)cc(CO)cc21 [OMEGA-HYDROXYPACHYBASIN] | 123 µM | 47.3% | <10 mm | 41.5% | 11 mm | 20 mm | – | <10 mm | – | – | – | – | –
Cc1cc(O)c2c(c1)C(=O)c1ccccc1C2=O [PACHYBASIN] | – | 6% | <10 mm | 13.9% | <10 mm | 10.33 mm | – | <10 mm | – | – | – | – | –
